Assay results as given in ChEMBL document CHEMBL3877296, “Design, synthesis, and biological evaluation of novel alkylsulfanyl-1,2,4-triazoles as cis-restricted combretastatin A-4 analogues” (Eur J Med Chem, 2017).
pIC50: −log10 of the molar value.

Columns and labels:
Sus scrofa = species on record: Sus scrofa; assay: Inhibition of porcine brain tubulin polymerization at 10 uM in presence of GTP by spectrophotometric method relative to control
Method in brief: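 Tubulin was purified from pig brain microtubule protein by three temperature-driven assembly/disassembly cycles, then phosphocellulose chromatography. Polymerization ran in PEM buffer (100 mM PIPES, 1 mM MgCl2, 1 mM EGTA) with 1 mM GTP and 5% glycerol at 37 °C, followed by light scattering at 340 nm. Percent inhibition came from plateau absorbance, with a DMSO negative control and a CA-4 reference run the same day.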

[1] = Cytotoxicity against human PC3 cells assessed as growth inhibition after 48 hrs by MTT assay; assay type: functional, cell-based; details: PC-3, 48 h
Method in brief: (§1)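 Cells were kept in DMEM with 10% FBS and seeded at 5000 cells/well, then attached for 24 h at 37 °C. Compounds came from 20 mM DMSO stocks, serially diluted in medium, with 0.1% DMSO as vehicle control. After 48 h at 37 °C, MTT (5 mg/mL) was added for 4 h, formazan dissolved in DMSO and A570 read. IC50 was fitted from % inhibition versus control, mean of three independent experiments.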

[2] = Cytotoxicity against human HepG2 cells assessed as growth inhibition after 48 hrs by MTT assay; assay type: functional, cell-based; details: HepG2, 48 h; method in brief: as §1
[3] = Cytotoxicity against human HT-29 cells assessed as growth inhibition after 48 hrs by MTT assay; assay type: functional, cell-based; details: HT-29, 48 h; method in brief: as §1
[4] = Cytotoxicity against human HCT116 cells assessed as growth inhibition after 48 hrs by MTT assay; assay type: functional, cell-based; details: HCT-116, 48 h; method in brief: as §1
[5] = Cell cycle arrest in human PC3 cells assessed as G2/M phase accumulation at 6 uM after 12 hrs by propidium iodide staining based flow cytometry (reference value: 15.81%); assay type: functional; details: PC-3
Method in brief: (§2)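 PC-3 cells were grown overnight in dishes to about 70% confluence, then exposed to three compound concentrations. Cells were trypsinized, washed in PBS, fixed overnight in 75% ice-cold ethanol, RNase-treated at 37 °C for 30 min, and stained with propidium iodide. Phase percentages (sub-G1, G0/G1, S, G2/M) were read by flow cytometry against untreated cells.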

[6] = Cell cycle arrest in human PC3 cells assessed as subG1 phase accumulation at 12 uM after 12 hrs by propidium iodide staining based flow cytometry (reference value: 0.29%); assay type: functional; details: PC-3; method in brief: as §2
[7] = Cell cycle arrest in human PC3 cells assessed as G2/M phase accumulation at 12 uM after 12 hrs by propidium iodide staining based flow cytometry (reference value: 15.81%); assay type: functional; details: PC-3; method in brief: as §2
[8] = Cell cycle arrest in human PC3 cells assessed as S phase accumulation at 3 uM after 12 hrs by propidium iodide staining based flow cytometry (reference value: 31.7%); assay type: functional; details: PC-3; method in brief: as §2
[9] = Cell cycle arrest in human PC3 cells assessed as G0/G1 phase accumulation at 12 uM after 12 hrs by propidium iodide staining based flow cytometry (reference value: 51.58%); assay type: functional; details: PC-3; method in brief: as §2
[10] = Cell cycle arrest in human PC3 cells assessed as G2/M phase accumulation after 48 hrs by propidium iodide staining based flow cytometry; assay type: functional; details: PC-3; method in brief: as §2
[11] = Cell cycle arrest in human PC3 cells assessed as S phase accumulation at 12 uM after 12 hrs by propidium iodide staining based flow cytometry (reference value: 31.7%); assay type: functional; details: PC-3; method in brief: as §2
[12] = Cell cycle arrest in human PC3 cells assessed as G2/M phase accumulation at 3 uM after 12 hrs by propidium iodide staining based flow cytometry (reference value: 15.81%); assay type: functional; details: PC-3; method in brief: as §2
[13] = Cell cycle arrest in human PC3 cells assessed as subG1 phase accumulation at 6 uM after 12 hrs by propidium iodide staining based flow cytometry (reference value: 0.29%); assay type: functional; details: PC-3; method in brief: as §2
[14] = Cell cycle arrest in human PC3 cells assessed as S phase accumulation at 6 uM after 12 hrs by propidium iodide staining based flow cytometry (reference value: 31.7%); assay type: functional; details: PC-3; method in brief: as §2
[15] = Cell cycle arrest in human PC3 cells assessed as G0/G1 phase accumulation at 3 uM after 12 hrs by propidium iodide staining based flow cytometry (reference value: 51.58%); assay type: functional; details: PC-3; method in brief: as §2
[16] = Cell cycle arrest in human PC3 cells assessed as subG1 phase accumulation at 3 uM after 12 hrs by propidium iodide staining based flow cytometry (reference value: 0.29%); assay type: functional; details: PC-3; method in brief: as §2
[17] = Cell cycle arrest in human PC3 cells assessed as G0/G1 phase accumulation at 6 uM after 12 hrs by propidium iodide staining based flow cytometry (reference value: 51.58%); assay type: functional; details: PC-3; method in brief: as §2

Compound	inhibition (Sus scrofa)	pIC50 [1]	pIC50 [2]	pIC50 [3]	pIC50 [4]	also measured
COc1ccc(-n2c(SCc3ccccc3)nnc2-c2cc(OC)c(OC)c(OC)c2)cc1	16%	4.47	< 4.22	< 4.22	4.37	–
COc1ccc(-n2c(SCC(=O)Nc3ccc(Cl)cc3)nnc2-c2cc(OC)c(OC)c(OC)c2)cc1	31%	5.20	< 4.22	4.24	< 4.22	Activity [5]: 24.2%; Activity [6]: 0.37%; Activity [7]: 34.8%; Activity [8]: 30.8%; Activity [9]: 37.8%; Activity [10]: Dose-dependent effect; Activity [11]: 27.1%; Activity [12]: 20.1%; Activity [13]: 0.62%; Activity [14]: 31.7%; Activity [15]: 48%; Activity [16]: 0.43%; Activity [17]: 46%
CCOC(=O)CSc1nnc(-c2cc(OC)c(OC)c(OC)c2)n1-c1ccc(N(C)C)cc1	–	< 4.22	< 4.22	4.54	< 4.22	–
COc1cc(-c2nnc(SCc3ccc(C)cc3)n2-c2ccc(N(C)C)cc2)cc(OC)c1OC	21%	4.43	< 4.22	4.56	< 4.22	–
COc1ccc(-n2c(SCC(=O)c3ccc(F)cc3)nnc2-c2cc(OC)c(OC)c(OC)c2)cc1	12%	4.23	4.97	4.37	< 4.22	–
COc1ccc(CSc2nnc(-c3cc(OC)c(OC)c(OC)c3)n2-c2ccc(OC)cc2)cc1	29%	4.39	4.39	< 4.22	4.30	–
CCOC(=O)CSc1nnc(-c2cc(OC)c(OC)c(OC)c2)n1-c1ccc(OC)cc1	–	< 4.22	< 4.22	< 4.22	< 4.22	–
COc1ccc(-n2c(SCc3ccc(C)cc3)nnc2-c2cc(OC)c(OC)c(OC)c2)cc1	15%	4.25	4.50	< 4.22	4.48	–
COc1cc(-c2nnc(SCc3ccccc3)n2-c2ccc(N(C)C)cc2)cc(OC)c1OC	–	4.25	< 4.22	< 4.22	4.27	–
COc1ccc(-n2c(SCC(=O)c3ccc(OC)c(O)c3)nnc2-c2cc(OC)c(OC)c(OC)c2)cc1	–	< 4.22	< 4.22	< 4.22	< 4.22	–
COc1ccc(-n2c(SCC(=O)c3ccccc3)nnc2-c2cc(OC)c(OC)c(OC)c2)cc1	–	< 4.22	4.79	< 4.22	< 4.22	–
COc1cc(-c2nnc(SCC(=O)c3ccc4ccccc4c3)n2-c2ccc(N(C)C)cc2)cc(OC)c1OC	26%	4.74	< 4.22	< 4.22	4.26	–
COc1cc(-c2nnc(SCC(=O)Nc3ccc(Cl)cc3)n2-c2ccc(N(C)C)cc2)cc(OC)c1OC	17%	< 4.22	< 4.22	< 4.22	4.41	–
COc1ccc(CSc2nnc(-c3cc(OC)c(OC)c(OC)c3)n2-c2ccc(N(C)C)cc2)cc1	49%	< 4.22	< 4.22	< 4.22	5.94	–
COc1ccc(-n2c(SCC(=O)C3CC3)nnc2-c2cc(OC)c(OC)c(OC)c2)cc1	36%	4.43	< 4.22	< 4.22	< 4.22	–
CCSc1nnc(-c2cc(OC)c(OC)c(OC)c2)n1-c1ccc(N(C)C)cc1	–	4.34	< 4.22	< 4.22	< 4.22	–
COc1ccc(C(=O)CSc2nnc(-c3cc(OC)c(OC)c(OC)c3)n2-c2ccc(OC)cc2)cc1	30%	< 4.22	4.74	< 4.22	< 4.22	–

Compound	inhibition (Sus scrofa)	pIC50 [1]	pIC50 [2]	pIC50 [3]	pIC50 [4]	also measured
COc1cc(-c2nnc(S)n2-c2ccc(N(C)C)cc2)cc(OC)c1OC	–	< 4.22	< 4.22	< 4.22	< 4.22	–
COc1ccc(-n2c(SCc3ccc(F)cc3)nnc2-c2cc(OC)c(OC)c(OC)c2)cc1	–	4.46	4.46	4.29	4.41	–
COc1ccc(C(=O)CSc2nnc(-c3cc(OC)c(OC)c(OC)c3)n2-c2ccc(N(C)C)cc2)cc1O	–	< 4.00	< 4.00	< 4.22	< 4.00	–
COc1cc(-c2nnc(SC)n2-c2ccc(N(C)C)cc2)cc(OC)c1OC	–	< 4.22	< 4.22	< 4.22	< 4.22	–
COc1cc(-c2nnc(SCC(=O)c3ccccc3)n2-c2ccc(N(C)C)cc2)cc(OC)c1OC	16%	4.41	4.72	4.35	4.37	–
COc1cc(-c2nnc(SCC(=O)c3ccc(F)cc3)n2-c2ccc(N(C)C)cc2)cc(OC)c1OC	–	4.37	< 4.22	4.11	4.51	–
COc1ccc(-n2c(SC)nnc2-c2cc(OC)c(OC)c(OC)c2)cc1	–	< 4.22	< 4.22	< 4.22	< 4.22	–
COc1cc(-c2nnc(SCc3ccc(F)cc3)n2-c2ccc(N(C)C)cc2)cc(OC)c1OC	–	4.33	4.58	4.35	< 4.22	–
COc1ccc(-n2c(S)nnc2-c2cc(OC)c(OC)c(OC)c2)cc1	–	< 4.22	4.24	< 4.22	< 4.22	–
CCSc1nnc(-c2cc(OC)c(OC)c(OC)c2)n1-c1ccc(OC)cc1	–	4.24	< 4.22	< 4.22	< 4.22	–
COc1ccc(-n2c(SCC(=O)c3ccc4ccccc4c3)nnc2-c2cc(OC)c(OC)c(OC)c2)cc1	–	< 4.22	< 4.22	4.27	< 4.22	–
COc1cc(-c2nnc(SCC(=O)C3CC3)n2-c2ccc(N(C)C)cc2)cc(OC)c1OC	–	4.34	< 4.22	< 4.22	< 4.22	–
COc1ccc(C(=O)CSc2nnc(-c3cc(OC)c(OC)c(OC)c3)n2-c2ccc(N(C)C)cc2)cc1	38%	4.66	4.73	4.19	< 4.22	–
COc1ccc(NC(=O)CSc2nnc(-c3cc(OC)c(OC)c(OC)c3)n2-c2ccc(OC)cc2)cc1	10%	4.59	< 4.22	4.34	< 4.22	–
COc1ccc(NC(=O)CSc2nnc(-c3cc(OC)c(OC)c(OC)c3)n2-c2ccc(N(C)C)cc2)cc1	–	4.25	< 4.22	4.29	< 4.22	–
COc1ccc(/C=C\c2cc(OC)c(OC)c(OC)c2)cc1O [COMBRETASTATIN A4]	80%	4.66	5.28	5.71	5.21	–
